bCat KO growth: primary screen for growth suppressors in beta-catenin knockout HCT116 cells (colon tumor, human). HCT116 beta-catenin knockout viability, CellTiter-Glo, 60 h; active compounds read low. viability, % at 10 µM. actives 1.5% (n = 140,000);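 active means viability at or under a set limit, the compound median less 4 SD, cut at about 6% in these data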;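 further: 0% = Hyamine 1622 control at 20 µM and 100% = untreated cell control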
Fibroblast inh: antiproliferative effect on LL 47 fibroblasts – human, LL 47 cells, CellTiter-Glo luminescence, primary screen; LL 47 human lung fibroblast viability, ATP luminescence; active compounds read low; viability, % at 10 µM; actives 1.1% (n = 85,000); AID 719, 2007;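 active means viability at or below 50% in the single dose screen; inactive means viability above 50%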;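 further: compound exposure lasted 72 h before the ATP readout; 100% = median luminescence of untreated cell-only wells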
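Test system: LL 47 human lung fibroblasts; Quantity: 1,150 cells/well; Buffer or medium: IMEM plus 15% FBS; Dosing: tenfold compound dosing solution, DMSO at 0.1%; Timing: overnight cell rest, 72 h compound treatment at 37 °C; Detection: ATP-based CellTiter-Glo luminescent readout; Read-out basis: viability percentage against median untreated-cell control; Controls: cell-only wells, no compound.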
HUVEC prolif 384: inhibitors of HUVEC proliferation, primary screen, cell-based, 384-well | CellTiter-Glo luminescence, 72 h; active compounds read low | viability, % at 10 µM (by protocol) | actives 1.1% (n = 86,000) | AID 648, 2007;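 active means viability at or below 30%; inactive means viability above 30%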;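 further: 100% = median luminescence of DMSO-only cell control wells on each plate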
H69AR inhibit: proliferation blockers of H69AR lung cancer cells, primary screen, cell-based, human, 86K library | H69AR lung tumor viability, ATP luminescence, 72 h; active compounds read low | viability, % at 10 µM | actives 6% (n = 85,000) | AID 598, 2007;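 active means viability at or below 40%; inactive means viability above 40%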;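 further: multidrug resistant small cell line overexpressing MRP-1 efflux transporter; 100% = mean luminescence of untreated control wells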
PTEN del growth: growth suppression of PTEN-null HCT116, primary screen, cell-based, CellTiter-Glo. HCT116 PTEN-null viability, 60 h; active compounds read low. viability, % at 10 µM. actives 1.2% (n = 140,000). AID 827, 2007;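 active means viability at or below a set limit, 4 SD under the median of all tested compounds, cut at about 3.7% in these data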;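 further: PTEN knockout HCT116 line with beta catenin targeted HCT116 as companion control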
* hit, by the source's call; x = no result given. The full list was thinned out, with hits kept by preference.

SMILES | bCat KO growth | Fibroblast inh | HUVEC prolif 384 | H69AR inhibit | PTEN del growth
N#C/C(=C\c1ccccc1C(F)(F)F)C(=O)Nc1ccccc1 | 76.8 | x | x | x | 75.0
N=c1c(C(=O)NCc2ccco2)cc2c(=O)n3ccccc3nc2n1Cc1ccccc1 | 55.2 | 91.3 | 78.7 | 46.2 | 45.5
CC(=O)c1c(C(C)=O)c(C)n(Cc2ccccc2)c1C | 81.9 | 95.6 | 99.0 | 97.3 | 87.1
Cc1cc(C)c(C)c(S(=O)(=O)Nc2ccc(OCC(=O)O)cc2)c1C | 87.8 | 101.8 | 94.3 | 95.3 | 94.8
CCN(CC)S(=O)(=O)c1ccc(N2CCOCC2)c(NC(=O)c2c3c(nc4ccccc24)CCC3)c1 | 92.4 | x | x | x | 92.6
CC1CC(NC(=O)C2(C)CC2(Cl)Cl)CC(C)(C)C1 (centres undefined) | 77.5 | x | x | x | 94.8
Cc1cc(N/N=C/c2ccccc2Cl)nc(NCc2ccccc2)n1 | 42.1 | x | x | x | 26.3
Cc1c(C#N)c2ccccc2n1CC(=O)NCCc1c[nH]c2ccccc12 | 72.6 | 76.8 | 74.5 | 36.6* | 69.9
CN(Cc1ccc(O)cc1)C1CCCCC1 | 85.3 | x | 100.9 | 29.8* | 97.1
CCOC(=O)c1c(NC(=O)CN2CCCc3ccccc32)sc(C)c1CC | 74.4 | x | x | x | 71.9
CCN1/C(=C/c2ccc3ccccc3[n+]2CC)C=Cc2ccccc21 | 1.8* | 17.9* | 44.6 | 2.2* | 1.5*
O=C(N/N=C/c1cccs1)[C@H]1C[C@@H]1c1ccccc1 | 79.5 | x | x | x | 81.9
O=C(NC(Cc1ccc2c(c1)OCO2)C(=O)NC(Cc1ccccc1)C(=O)O)c1ccccc1 (centres undefined) | 93.7 | 104.5 | 103.3 | 74.3 | 94.4
CNC(=O)/C=C1\NC(C)(C)Cc2c1ccc1ccccc21 | 54.5 | 89.5 | 80.2 | 22.7* | 55.9
CCN(CC)CCNc1ccc(CO)c2sc3ccccc3c(=O)c12 | 1.9* | x | x | x | 1.9*
CC(=O)N1CCc2cc(S(=O)(=O)N3c4ccccc4CC3C)ccc21 (centres undefined) | 87.0 | 58.5 | 59.4 | 19.6* | 98.5
Cc1cc2nc(SCC(=O)Nc3nonc3C)c3c(c2cc1C)CCCC3 | 97.5 | 74.1 | 60.1 | 44.4 | 102.6
Cc1nn(CC(=O)NCc2ccc(Cl)cc2)c(C)c1[N+](=O)[O-] | 93.2 | x | x | x | 84.4
CC(C)CCn1c(SCC(N)=O)nc2c1c(=O)n(C)c(=O)n2C | 92.1 | 93.0 | 100.1 | 39.1* | 93.2
CCc1cc2cc3c(cc2nc1SCC(=O)N1CCN(C(=O)c2ccco2)CC1)OCO3 | 97.8 | 92.7 | 86.0 | 41.0 | 96.3
COc1cc(/C=C/C(=O)CC(=O)/C=C/c2ccc(O)c(OC)c2)ccc1O | 6.8 | 20.6* | 22.3* | 4.3* | 5.1
O=[N+]([O-])c1ccc(O)c2ncccc12 | 4.1* | x | x | x | 3.9
O=C(CSc1ncnc2c1cnn2-c1ccccc1)Nc1ccc2c(c1)OCO2 | 96.1 | 93.3 | 75.8 | 37.4* | 103.4
Cc1ccc(O)c(-c2cc(C(=O)Nc3ccc(S(=O)(=O)N4CC(C)OC(C)C4)cc3)[nH]n2)c1 (centres undefined) | 33.3 | 89.2 | 77.0 | 17.3* | 25.7
Cc1sc(N/N=C/C=C/c2ccccc2)nc1-c1ccccc1 | 84.7 | x | x | x | 76.9
SMILES | bCat KO growth | Fibroblast inh | HUVEC prolif 384 | H69AR inhibit | PTEN del growth
COc1cc(/C=N\n2cnnc2)ccc1OCC(=O)Nc1ccc(C)cc1 | 89.1 | 93.7 | 90.4 | 84.2 | 75.8
COc1ccc(CNC(=O)c2cc3c(=O)n4ccccc4nc3n(Cc3cccnc3)c2=N)cc1 | 81.3 | 91.1 | 87.6 | 26.8* | 76.3
COc1ccc(OC)c(S(=O)(=O)NC2CCN(Cc3ccccc3)CC2)c1 | 59.1 | 102.6 | 89.8 | 76.3 | 65.9
Cc1ccc(S(=O)(=O)Nc2ccc(Cl)cc2)cc1NC(=O)c1cc2c(s1)CCCC2 | 73.2 | x | x | x | 67.2
COc1ccc(CN2CCn3ncc(C(=O)Nc4cc(C)cc(C)c4)c3C2=O)cc1 | 78.3 | 80.8 | 10.3* | 50.3 | 78.3
CC1(C)Cc2c(c(N3CCOCC3)nc3sc4c(NN)ncnc4c23)CS1 | 2.8* | 17.3* | 6.3* | 46.2 | 3.8
CSc1ccc(C2C(C#N)=C(N)Oc3c2ccc(=O)c2c(C)oc(C)c32)cc1 (centres undefined) | 75.9 | 95.0 | 63.9 | 10.4* | 80.1
C=CCN(c1ccc(C(=O)Nc2ccc(C)c(C)c2)cc1)S(C)(=O)=O | 88.6 | x | x | x | 87.2
O=C(CNC(=O)Cc1ccccc1)NCC(=O)OCc1ccc(C(=O)c2ccccc2)cc1 | 102.7 | x | x | x | 81.5
O=[N+]([O-])c1ccc(Oc2cccc(Br)c2)c2ccncc12 | 12.5 | 84.1 | 76.6 | 18.4* | 8.8
CCCc1nc([N+](=O)[O-])c(S(=O)(=O)c2ccccc2)n1CC(C)C | 3.3* | x | x | x | 2.9*
COc1ccc2cc(Br)ccc2c1CC(=O)NC1CC(C)(C)NC(C)(C)C1 | 53.6 | 82.8 | 74.1 | 47.1 | 20.2
Cc1ccc([N+](=O)[O-])cc1NC(=S)NC(=O)c1cccs1 | 75.2 | x | x | x | 74.7
CCCCCCC(=O)N1CCC(c2nc3c(nnn3Cc3ccccc3Cl)c(=O)[nH]2)CC1 | 58.1 | 96.1 | 84.4 | 34.3* | 56.9
CC1=CC(C)(C)N2C(=O)C3(C(C#N)=C(N)OC4=C3C(=O)CCC4)c3c(C)c(C)cc1c32 (centres undefined) | 86.8 | x | x | x | 84.9
Cc1cccn2c(=O)c3cc(C(=O)NCc4ccco4)c(=N)n(CCc4ccccc4)c3nc12 | x | 59.4 | 55.8 | 31.1* | x
COc1ccc2c(=O)c(-c3ccc4c(c3)OCO4)coc2c1 | 85.2 | x | x | x | 83.0
Cc1ccc(SCC(=O)NC(=O)Nc2ccc3c(c2)OCCO3)c(C)c1 | 97.7 | x | x | x | 106.7
Cc1ccc(S(=O)(=O)NCCc2nnc3ccc(SCC(=O)Nc4nc(C)cs4)nn23)cc1 | 94.7 | x | x | x | 111.2
CCOC(=O)c1c(NC(=O)CSc2nnnn2-c2ccc3c(c2)OCO3)sc(C)c1C | 91.6 | 91.9 | 83.9 | 60.5 | 89.1
CCCn1c2c(c(O)c(C(=O)Nc3ccccc3)c1=O)CCCC2 | 85.6 | 99.1 | 114.4 | 88.2 | 77.5
CCOc1ccc(-n2c(SCC(=O)c3c(N)n(C)c(=O)n(C)c3=O)nnc2-c2cccnc2)cc1 | 94.8 | x | x | x | 100.0
Clc1ccc(OCCCNCc2ccccc2)c(Br)c1 | 1.2* | x | x | x | 1.7*
Cc1ccccc1-c1nnc(NC(=O)CSc2nc3ccccc3s2)s1 | 80.1 | x | x | x | 77.4
O=C(NC1CCCC1)C(c1ccsc1)N(CCc1ccccc1)C(=O)Cc1cccs1 (centres undefined) | 78.0 | x | x | x | 85.7
Cc1cc(NC(=O)CSc2nc(C3CCCCC3)nc3ccccc23)no1 | 82.5 | 81.8 | 100.3 | 19.6* | 84.6
CC(C)c1c(O)c2c(n(-c3ccccc3)c1=O)CCCC2 | 93.8 | x | x | x | 94.2
COc1ccc2c(c1)O[C@H](c1ccc3c(c1)OCO3)[C@@H](OC(=O)N[C@H](C)C1CCCCC1)C2=O | 11.1 | x | x | x | 1.2*
Cc1cc(C)nc(-n2nc(C)cc2NC(=O)c2cccc(S(=O)(=O)N3CCOCC3)c2)n1 | 74.5 | x | x | x | 82.8
